{"data": "Experimental data of several laboratories", "target": "Muscarinic acetylcholine receptor M3 (CHRM3, Homo sapiens, UniProt P20309)", "tested at": "10 µM", "note": "Each line is one published result; the experiments were not run side by side."}
{"Compound": "COCc1c(-c2cc3cc(C)cc(OC)c3s2)c2c(N)ncnn2c1CN1CCNC(=O)C1", "test": "ligand displacement, radioligand", "inhibition": "0%"}
{"Compound": "c1ccc(C(NCCNC(c2ccccc2)c2ccccc2)c2ccccc2)cc1", "test": "cell-free assay", "inhibition": "11%"}
{"Compound": "CN1CC[C@@]2(C)c3cc(OC(=O)Nc4ccccc4)ccc3N(C)[C@@H]12", "test": "ligand displacement, radioligand", "inhibition": "3.1%"}
{"Compound": "COc1ccc(C(=O)NCc2cc(C(C)C)no2)cc1OC1CCN(C)CC1", "test": "ligand displacement, radioligand", "inhibition": "26%"}
{"Compound": "CCN(CC)CCCC[C@H](NC(=O)[C@H](CC(C)C)NC(=O)[C@H](C)NC(=O)[C@H](Cc1ccccc1)NC(=O)c1ccc(C(C)(C)C)cc1)C(=O)N[C@@H](CO)C(=O)OC", "test": "ligand displacement, radioligand", "inhibition": "7%"}
{"Compound": "Cc1ccccc1Oc1cc(-n2c(=O)cc(C(F)(F)F)[nH]c2=O)c2ccccc2c1Cl", "test": "ligand displacement", "inhibition": "-16.2%"}
{"Compound": "CC(C)N1CCC[C@H]1CNC(=O)c1cn(C2CCCC2)c(=O)c2c1c1ccccc1n2C", "test": "ligand displacement, radioligand", "inhibition": "12%"}
{"Compound": "C[C@H](C(=O)N[C@H]1COc2ccccc2[C@@H]1S(C)(=O)=O)c1ccc(F)cc1", "test": "cell-free assay", "inhibition": "12%"}
{"Compound": "Clc1ccc2c(C3CCN(CCc4c[nH]c5ccccc45)CC3)c[nH]c2c1", "test": "ligand displacement, radioligand", "inhibition": "61%"}
{"Compound": "CCC(=NO)C(C)=Cc1ccc(F)c(C)c1", "test": "ligand displacement", "inhibition": "-5.75%"}
